ChEMBL document CHEMBL2424580, “Radiosynthesis of N-(4-chloro-3-[(11)C]methoxyphenyl)-2-picolinamide ([(11)C]ML128) as a PET radiotracer for metabotropic glutamate receptor subtype 4 (mGlu4)” (Bioorg Med Chem, 2013)

Assays:
[1] = biological target: Metabotropic glutamate receptor 8 (Homo sapiens) (UniProt O00222); assay: Agonist activity at mGlu8 receptor (unknown origin) expressed in CHO cells assessed as induction of inositol phosphate accumulation at 10 uM after 45 mins by liquid scintillation counting analysis relative to control; type: functional, cell-based
How it was run: (§1)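 Stably transfected CHO cells grown to confluency (3–4 days), then labelled overnight with myo-[3H]inositol in glutamine-free medium. Compound at 10 μM, 45 min at 37°C, in Locke's buffer pH 7.4 with 20 mM LiCl. IPs extracted with 0.1 M HCl, separated by anion exchange, counted by liquid scintillation. Result given as % of maximal agonist activity. Duplicates in two experiments on different passages.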

[2] = biological target: Metabotropic glutamate receptor 5 (Homo sapiens) (UniProt P41594); assay: Antagonist activity at mGlu5a receptor (unknown origin) expressed in CHO cells assessed as inhibition of glutamate-induced inositol phosphate accumulation at 10 uM after 45 mins by liquid scintillation counting analysis relative to control; type: functional, cell-based
[3] = biological target: Metabotropic glutamate receptor 5 (Homo sapiens) (UniProt P41594); assay: Agonist activity at mGlu5a receptor (unknown origin) expressed in CHO cells assessed as induction of inositol phosphate accumulation at 10 uM after 45 mins by liquid scintillation counting analysis relative to control; type: functional, cell-based; how it was run: as §1
[4] = biological target: Metabotropic glutamate receptor 8 (Homo sapiens) (UniProt O00222); assay: Antagonist activity at mGlu8 receptor (unknown origin) expressed in CHO cells assessed as inhibition of glutamate-induced inositol phosphate accumulation at 10 uM after 45 mins by liquid scintillation counting analysis relative to control; type: functional, cell-based
Blood = assay: Biodistribution in Sprague-Dawley rat blood at 27.4 to 48.1 MBq after 1 to 40 mins by gamma counting analysis; type: ADME, organism-based; conditions: in vivo
How it was run: (§2)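 Male Sprague Dawley rats (300–500 g) given the radioligand i.v. (27.4–48.1 MBq/animal) in 10% ethanol/saline. Three rats were sacrificed at each of 1, 5, 10, 20 and 40 min. Harvested tissues were weighed and gamma-counted. Counts were corrected for decay and injected activity and expressed as %ID/g tissue.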

Cerebellum [5] = assay: Drug uptake in Sprague-Dawley rat cerebellum at 24.1 MBq, iv measured for 1 to 3 mins by PET analysis; type: ADME, organism-based; conditions: in vivo
How it was run: (§3)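 Male Sprague Dawley rats (300–500 g) under isoflurane/nitrous oxide anesthesia, with radioligand given via tail-vein catheter in 10% ethanol/saline. Dynamic small-animal PET ran for 60 min from injection (frames 18×10″, 14×30″, 20×60″, 10×180″), followed by CT for anatomy and attenuation. Data were corrected for uniformity, scatter and attenuation and reconstructed by MLEM (30 iterations) to give regional time-activity curves.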

[6] = Drug uptake in Sprague-Dawley rat olfactory bulb at 24.1 MBq, iv measured within 20 mins by PET analysis; type: ADME, organism-based; conditions: in vivo; how it was run: as §3
Thalamus [7] = assay: Drug uptake in Sprague-Dawley rat thalamus at 24.1 MBq, iv measured for 1 to 3 mins by PET analysis; type: ADME, organism-based; conditions: in vivo; how it was run: as §3
Muscle tissue = assay: Biodistribution in Sprague-Dawley rat muscle at 27.4 to 48.1 MBq after 1 to 40 mins by gamma counting analysis; type: ADME, organism-based; conditions: in vivo; how it was run: as §2
[8] = Drug uptake in Sprague-Dawley rat olfactory bulb at 24.1 MBq, iv measured for 1 to 3 mins by PET analysis; type: ADME, organism-based; conditions: in vivo; how it was run: as §3
Lung = assay: Biodistribution in Sprague-Dawley rat lung at 27.4 to 48.1 MBq after 1 to 40 mins by gamma counting analysis; type: ADME, organism-based; conditions: in vivo; how it was run: as §2
Hippocampus [9] = assay: Drug uptake in Sprague-Dawley rat hippocampus at 24.1 MBq, iv measured for 1 to 3 mins by PET analysis; type: ADME, organism-based; conditions: in vivo; how it was run: as §3
Kidney = assay: Biodistribution in Sprague-Dawley rat kidney at 27.4 to 48.1 MBq after 1 to 40 mins by gamma counting analysis; type: ADME, organism-based; conditions: in vivo; how it was run: as §2
[10] = Octanol-PBS buffer partition coefficient, log D of the compound at pH 7.4 by gamma counting analysis; type: physicochemical
How it was run: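 Radiotracer was partitioned between PBS and octanol by vortexing 2 min, then centrifuging at >8000 rpm for 2 min. Octanol was serially re-extracted into fresh PBS across six tube sets. Phases were gamma-counted with decay correction. logD = log(octanol activity × 10 / PBS activity).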

Striatum [11] = assay: Drug uptake in Sprague-Dawley rat striatum at 24.1 MBq, iv measured for 1 to 3 mins by PET analysis; type: ADME, organism-based; conditions: in vivo; how it was run: as §3
[12] = Metabolic stability in Sprague-Dawley rat plasma assessed as intact compound level at 24.1 MBq, iv after 50 mins by gamma counting analysis; type: ADME, organism-based; conditions: read-out: Stability
Liver = assay: Biodistribution in Sprague-Dawley rat liver at 27.4 to 48.1 MBq after 1 to 40 mins by gamma counting analysis; type: ADME, organism-based; conditions: in vivo; how it was run: as §2
Cerebellum [13] = assay: Reduction in drug uptake in Sprague-Dawley rat cerebellum at 24.1 MBq, iv after 2 to 15 mins by PET analysis in presence of mGlu4 blocker N-(3-(Difluoromethoxy)phenyl)-2-picolinamide hydrochloride salt; type: ADME, organism-based; conditions: in vivo
How it was run: (§4)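 Rats were pretreated with the mGlu4 blocker (10 mg/kg i.p., in 10% ethanol/10% Tween-20 in water) 30 min before i.v. radioligand. Anesthetized rats were imaged by 60-min dynamic PET with CT attenuation correction and MLEM reconstruction. Uptake at 2–15 min was compared with control scans, and percent change was calculated per brain region.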

Hippocampus [14] = assay: Reduction in drug uptake in Sprague-Dawley rat hippocampus at 24.1 MBq, iv after 2 to 15 mins by PET analysis in presence of mGlu5 blocker MTEP hydrochloride; type: ADME, organism-based; conditions: in vivo
How it was run: (§5)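 MTEP·HCl (5 mg/kg, in sterile water) was injected into the tail vein 2 min before i.v. radioligand. Anesthetized rats were imaged by 60-min dynamic PET with CT attenuation correction and MLEM reconstruction. Uptake at 2–15 min was compared with control scans, and percent change was calculated per brain region.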

Cerebellum [15] = assay: Drug uptake in Sprague-Dawley rat cerebellum at 24.1 MBq, iv measured within 20 mins by PET analysis; type: ADME, organism-based; conditions: in vivo; how it was run: as §3
Striatum [16] = assay: Reduction in drug uptake in Sprague-Dawley rat striatum at 24.1 MBq, iv after 2 to 15 mins by PET analysis in presence of mGlu4 blocker N-(3-(Difluoromethoxy)phenyl)-2-picolinamide hydrochloride salt; type: ADME, organism-based; conditions: in vivo; how it was run: as §4
Heart = assay: Biodistribution in Sprague-Dawley rat heart at 27.4 to 48.1 MBq after 1 to 40 mins by gamma counting analysis; type: ADME, organism-based; conditions: in vivo; how it was run: as §2
Thalamus [17] = assay: Drug uptake in Sprague-Dawley rat thalamus at 24.1 MBq, iv measured within 20 mins by PET analysis; type: ADME, organism-based; conditions: in vivo; how it was run: as §3
[18] = Reduction in drug uptake in Sprague-Dawley rat whole brain at 24.1 MBq, iv after 2 to 15 mins by PET analysis in presence of mGlu5 blocker MTEP hydrochloride; type: ADME, organism-based; conditions: in vivo; how it was run: as §5
Hippocampus [19] = assay: Reduction in drug uptake in Sprague-Dawley rat hippocampus at 24.1 MBq, iv after 2 to 15 mins by PET analysis in presence of mGlu4 blocker N-(3-(Difluoromethoxy)phenyl)-2-picolinamide hydrochloride salt; type: ADME, organism-based; conditions: in vivo; how it was run: as §4
[20] = Metabolic stability in Sprague-Dawley rat plasma assessed as intact compound level at 24.1 MBq, iv after 5 mins by gamma counting analysis; type: ADME, organism-based; conditions: read-out: Stability
How it was run: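 Femoral arterial blood was drawn from three rats at 5, 25 and 55 min after i.v. radioligand and centrifuged. Plasma was mixed 1:1 with acetonitrile and centrifuged to remove protein. The supernatant was loaded on a phenyl SPE cartridge and eluted with an acetonitrile–0.1% TFA/water gradient (0–100% acetonitrile) to separate intact tracer.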

Striatum [21] = assay: Reduction in drug uptake in Sprague-Dawley rat striatum at 24.1 MBq, iv after 2 to 15 mins by PET analysis in presence of mGlu5 blocker MTEP hydrochloride; type: ADME, organism-based; conditions: in vivo; how it was run: as §5
Brain = assay: Biodistribution in Sprague-Dawley rat brain at 27.4 to 48.1 MBq after 1 to 40 mins by gamma counting analysis; type: ADME, organism-based; conditions: in vivo; how it was run: as §2
Hippocampus [22] = assay: Drug uptake in Sprague-Dawley rat hippocampus at 24.1 MBq, iv measured within 20 mins by PET analysis; type: ADME, organism-based; conditions: in vivo; how it was run: as §3
Striatum [23] = assay: Drug uptake in Sprague-Dawley rat striatum at 24.1 MBq, iv measured within 20 mins by PET analysis; type: ADME, organism-based; conditions: in vivo; how it was run: as §3
[24] = Reduction in drug uptake in Sprague-Dawley rat whole brain at 24.1 MBq, iv after 2 to 15 mins by PET analysis in presence of mGlu4 blocker N-(3-(Difluoromethoxy)phenyl)-2-picolinamide hydrochloride salt; type: ADME, organism-based; conditions: in vivo; how it was run: as §4

Metabotropic glutamate receptor 5 (Homo sapiens), sequence (P41594 21-1212 limits assumed): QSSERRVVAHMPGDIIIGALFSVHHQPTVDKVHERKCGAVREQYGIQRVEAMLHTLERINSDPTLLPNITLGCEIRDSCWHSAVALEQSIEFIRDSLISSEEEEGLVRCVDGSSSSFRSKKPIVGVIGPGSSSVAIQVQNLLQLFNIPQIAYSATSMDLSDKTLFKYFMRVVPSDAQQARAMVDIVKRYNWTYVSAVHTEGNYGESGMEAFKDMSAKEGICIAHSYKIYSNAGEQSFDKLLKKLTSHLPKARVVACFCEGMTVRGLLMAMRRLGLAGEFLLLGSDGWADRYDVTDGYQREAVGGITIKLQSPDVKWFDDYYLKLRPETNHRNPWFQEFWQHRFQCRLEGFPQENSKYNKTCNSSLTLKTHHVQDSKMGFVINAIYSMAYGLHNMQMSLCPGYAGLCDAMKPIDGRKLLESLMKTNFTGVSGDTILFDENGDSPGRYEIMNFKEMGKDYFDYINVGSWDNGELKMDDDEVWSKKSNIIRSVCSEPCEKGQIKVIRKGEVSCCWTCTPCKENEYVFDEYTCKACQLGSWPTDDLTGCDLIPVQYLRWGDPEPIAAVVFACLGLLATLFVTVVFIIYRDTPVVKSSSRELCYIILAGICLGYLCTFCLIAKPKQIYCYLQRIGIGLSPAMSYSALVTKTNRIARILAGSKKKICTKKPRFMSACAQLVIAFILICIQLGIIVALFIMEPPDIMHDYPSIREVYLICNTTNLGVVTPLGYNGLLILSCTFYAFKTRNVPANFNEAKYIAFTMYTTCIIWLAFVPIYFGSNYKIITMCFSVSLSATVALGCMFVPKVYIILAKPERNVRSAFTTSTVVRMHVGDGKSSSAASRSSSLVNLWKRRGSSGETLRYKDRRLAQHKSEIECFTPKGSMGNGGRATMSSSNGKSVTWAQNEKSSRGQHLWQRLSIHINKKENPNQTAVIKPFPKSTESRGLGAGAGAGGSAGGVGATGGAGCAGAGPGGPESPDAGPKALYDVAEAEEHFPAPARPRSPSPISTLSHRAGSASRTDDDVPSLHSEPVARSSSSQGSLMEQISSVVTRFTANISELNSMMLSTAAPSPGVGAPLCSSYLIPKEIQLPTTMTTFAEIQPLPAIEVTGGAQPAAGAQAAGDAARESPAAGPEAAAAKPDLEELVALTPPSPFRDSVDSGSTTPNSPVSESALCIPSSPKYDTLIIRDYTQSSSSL
Metabotropic glutamate receptor 8 (Homo sapiens), sequence (O00222 whole entry): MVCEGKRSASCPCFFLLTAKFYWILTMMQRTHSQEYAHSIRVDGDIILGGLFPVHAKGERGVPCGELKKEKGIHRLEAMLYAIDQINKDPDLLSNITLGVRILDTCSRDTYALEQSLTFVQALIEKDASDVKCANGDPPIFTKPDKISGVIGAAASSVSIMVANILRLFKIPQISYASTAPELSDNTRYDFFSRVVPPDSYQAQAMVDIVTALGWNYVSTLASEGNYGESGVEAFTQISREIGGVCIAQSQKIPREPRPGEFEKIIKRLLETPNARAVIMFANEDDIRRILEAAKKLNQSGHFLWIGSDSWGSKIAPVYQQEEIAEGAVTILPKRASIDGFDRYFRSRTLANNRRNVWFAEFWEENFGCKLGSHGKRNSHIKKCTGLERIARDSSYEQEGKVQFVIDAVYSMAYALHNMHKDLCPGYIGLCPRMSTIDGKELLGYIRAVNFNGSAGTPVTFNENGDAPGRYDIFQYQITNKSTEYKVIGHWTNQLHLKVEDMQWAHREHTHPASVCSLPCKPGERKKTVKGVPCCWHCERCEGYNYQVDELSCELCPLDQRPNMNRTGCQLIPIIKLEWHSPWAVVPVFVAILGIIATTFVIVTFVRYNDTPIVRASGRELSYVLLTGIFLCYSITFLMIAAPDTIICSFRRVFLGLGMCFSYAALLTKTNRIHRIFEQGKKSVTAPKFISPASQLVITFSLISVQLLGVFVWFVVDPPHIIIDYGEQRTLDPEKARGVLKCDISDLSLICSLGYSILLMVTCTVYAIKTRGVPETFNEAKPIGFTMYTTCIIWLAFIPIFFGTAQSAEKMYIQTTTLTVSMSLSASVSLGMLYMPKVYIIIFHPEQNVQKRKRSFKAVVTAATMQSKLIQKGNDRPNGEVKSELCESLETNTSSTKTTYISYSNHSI

COc1cc(NC(=O)c2ccccn2)ccc1Cl
Activity [1]: 13% | inhibition [2]: 51% | Activity [3]: -15% | inhibition [4]: -5%

[11CH3]Oc1cc(NC(=O)c2ccccn2)ccc1Cl
Drug uptake (Blood): < 1 % ID/g | Drug uptake (Cerebellum [5]): Active | Drug uptake [6]: Not Active | Drug uptake (Thalamus [7]): Active | Drug uptake (Muscle tissue): < 1 % ID/g | Drug uptake [8]: Active | Drug uptake (Lung): < 1 % ID/g | Drug uptake (Hippocampus [9]): Active | Drug uptake (Kidney): > 1 % ID/g | logD [10]: 3.09 | Drug uptake (Striatum [11]): Active | remaining at 50 min [12]: 10% | Drug uptake (Liver): > 1 % ID/g | Drug uptake (Cerebellum [13]): Active | Drug uptake (Hippocampus [14]): Active | Drug uptake (Cerebellum [15]): Not Active | Drug uptake (Striatum [16]): Active | Drug uptake (Heart): < 1 % ID/g | Drug uptake (Thalamus [17]): Not Active | Drug uptake [18]: Active | Drug uptake (Hippocampus [19]): Active | remaining at 5 min [20]: 30% | Drug uptake (Striatum [21]): Active | Drug uptake (Brain): < 1 % ID/g | Drug uptake (Hippocampus [22]): Not Active | Drug uptake (Striatum [23]): Not Active | Drug uptake [24]: Active
